Assays:
Cavia porcellus [1] = organism: Cavia porcellus; experiment: Increase in heart rate with maximal inotropic response in isolated perfused guinea pig heart; type: functional
Procedure, shortened: (§1)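 Langendorff-perfused isolated guinea pig heart. Compounds were given as a bolus injected into the perfusion stream, with impromidine as reference. Net increases in LV dp/dtmax, heart rate and coronary flow were expressed against impromidine = 100% in a control group (n = 6 each). Relative potency was taken from molar ED50 ratios versus impromidine = 100%.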

Cavia porcellus [2] = organism: Cavia porcellus; experiment: Chronotropic effect assessed from maximal increase in delta LV (dp/dtmax) in isolated perfused guinea pig heart; type: functional; conditions: in the assay text read “Inotropic effect” for “Chronotropic effect”; procedure, shortened: as §1
Cavia porcellus [3] = organism: Cavia porcellus; experiment: Increase in coronary flow with maximal inotropic response in isolated perfused guinea pig heart; type: functional; set-up: unit not given beside the values; procedure, shortened: as §1
Cavia porcellus [4] = organism: Cavia porcellus; experiment: Relative potency with impromidine (100%) in isolated perfused guinea pig heart; type: functional; procedure, shortened: as §1
[5] = molecular target: Histamine H2 receptor (Cavia porcellus) (UniProt P47747); experiment: Histamine H2 receptor agonistic activity (as a measure of agonism) at the isolated right atrium of guinea pig, activity relative to histamine.; type: functional, tissue-based; conditions: Cardiac atrium
Sequence of Histamine H2 receptor (Cavia porcellus) (P47747 whole entry): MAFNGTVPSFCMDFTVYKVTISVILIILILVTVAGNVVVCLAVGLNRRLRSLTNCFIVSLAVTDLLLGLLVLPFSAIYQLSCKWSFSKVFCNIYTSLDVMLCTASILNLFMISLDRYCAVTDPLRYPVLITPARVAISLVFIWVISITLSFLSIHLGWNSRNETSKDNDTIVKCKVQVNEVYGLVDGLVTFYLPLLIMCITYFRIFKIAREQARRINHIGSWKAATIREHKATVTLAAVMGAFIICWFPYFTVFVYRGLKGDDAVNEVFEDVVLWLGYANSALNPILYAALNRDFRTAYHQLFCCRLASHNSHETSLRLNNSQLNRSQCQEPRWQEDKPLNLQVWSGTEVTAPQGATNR
Procedure, shortened: (§2)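 Spontaneously beating isolated guinea pig right atrium with a positive chronotropic read-out. Cumulative concentration-response curves were run against histamine dihydrochloride as the standard. Incubation after each concentration was usually 25 min, adjusted until equilibrium. H2 selectivity was checked with cimetidine (10 µM and 1 µM) and metoprolol (1 µM). Potency relative to histamine = 1 was calculated from mean pD2 values.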

[6] = molecular target: Histamine H2 receptor (Cavia porcellus) (UniProt P47747); experiment: Intrinsic activity (as a measure of agonism) on electrically stimulated papillary muscle of guinea pig; type: functional, tissue-based; conditions: Muscle tissue
Procedure, shortened: (§3)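 Isolated right-ventricular papillary muscle from guinea pig, electrically paced at 1 Hz with 1 ms pulses, in Krebs-Henseleit solution gassed with O2/CO2 95:5 at 32.5 °C. Compounds were tested as hydrohalide salts. Cumulative concentration-response curves of contractile force were run against histamine as the standard agonist. […] relative potency were taken from pD2, with histamine maximum = 1.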

[7] = molecular target: Histamine H2 receptor (Cavia porcellus) (UniProt P47747); experiment: Potency relative to histamine calculated from mean pD2 value in guinea pig right atrium.; type: functional, tissue-based; conditions: Cardiac atrium; procedure, shortened: as §2
[8] = molecular target: Histamine H2 receptor (Cavia porcellus) (UniProt P47747); experiment: Histamine H2 receptor agonism relative to histamine on isolated guinea pig right atrium; type: functional, tissue-based; conditions: Cardiac atrium; procedure, shortened: as §2
[9] = molecular target: Histamine H2 receptor (Cavia porcellus) (UniProt P47747); experiment: Agonistic activity relative to histamine on electrically stimulated papillary muscle of guinea pig; type: functional, tissue-based; conditions: Muscle tissue; procedure, shortened: as §3
Histamine H1 receptor = Histamine H1 receptor (Cavia porcellus, UniProt P31389); experiment: Antagonist activity at histamine H1 receptor against histamine in isolated ileum of guinea pig.; type: functional, tissue-based; conditions: read-out: pA2 (converted)
Sequence of Histamine H1 receptor (P31389 whole entry): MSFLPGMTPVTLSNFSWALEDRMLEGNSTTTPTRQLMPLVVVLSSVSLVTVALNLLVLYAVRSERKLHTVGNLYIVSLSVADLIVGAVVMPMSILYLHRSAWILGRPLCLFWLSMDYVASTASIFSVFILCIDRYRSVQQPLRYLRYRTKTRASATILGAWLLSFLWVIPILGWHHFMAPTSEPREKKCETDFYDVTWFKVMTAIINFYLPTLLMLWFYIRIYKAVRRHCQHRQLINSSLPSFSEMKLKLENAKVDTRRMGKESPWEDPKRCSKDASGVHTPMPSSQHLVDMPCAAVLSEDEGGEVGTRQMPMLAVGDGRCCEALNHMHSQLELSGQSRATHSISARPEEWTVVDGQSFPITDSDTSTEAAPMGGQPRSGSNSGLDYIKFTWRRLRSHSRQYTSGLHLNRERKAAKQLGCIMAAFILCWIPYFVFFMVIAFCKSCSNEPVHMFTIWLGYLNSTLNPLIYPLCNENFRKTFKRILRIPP
Procedure, shortened: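 Isolated guinea pig ileum contracted by histamine, with histamine dihydrochloride as the standard agonist in cumulative dose-response curves. pA2 was derived. For compounds that depressed the histamine maximum at 10 µM, -log KB was taken at 3 µM antagonist from log(DR-1) = log[ant.] - log KB.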

For `N=C(NCCCc1c[nH]cn1)NCCC(c1ccccc1)c1ccccn1` (stereo not given), the Delta heart rate (Cavia porcellus [1]) was 70, the “Delta LV” value (Cavia porcellus [2]) was 76 and the Delta coronary flow (Cavia porcellus [3]) was 121. It also gave a Relative potency (Cavia porcellus [4]) of 63, an Intrinsic activity [5] of 1 and an Intrinsic activity [6] of 0.7. The Relative potency [7] was 24.5, the pD2 [8] was 7.39 and the pD2 [9] was 7.37. For the same compound, the Kb (Histamine H1 receptor) was 97.7 nM.

Reference: ChEMBL document CHEMBL1124639, “Synthesis and in vitro pharmacology of arpromidine and related phenyl(pyridylalkyl)guanidines, a potential new class of positive inotropic drugs” (J Med Chem, 1989)
